Most compounds without a hit are left out; they make up all but 3.7% or so of the library.
CFTR F508del cor – CFTR F508del correction in bronchial cells | AID 720511 | 350,000 tested, 0.36% active | CFBE cells, YFP halide quenching; stimulated with forskolin plus potentiator P3; % fluorescence drop versus neutral controls | activity (quench increase), % at 7.58 µM;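 active = mean added fluorescence quench of at least 8% versus neutral control, with both replicates also reaching 8%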;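 also: cells transiently co-express mutant CFTR-F508del with the halide-sensitive YFP; corrector assay measuring rescue of mutant channel to the surface after 24 h compound exposure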
FGF22 binding – shifts melting point of recombinant human FGF22. recombinant FGF22 thermal shift, SYPRO orange fluorescence; percent of sucrose octasulfate shift, DMSO zero. 340,000 tested, 1.5% active. activity (Tm shift, normalised), % at 9.99 µM. Q9HCT0;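 active = mean Tm shift, scaled 0 neutral to 100 positive control, at about 1.3% or above, every replicate too, limit read from the data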
ERAP1 HTS inh – inhibitors of human ERAP1 aminopeptidase; recombinant ERAP1, Leu-AMC fluorescence, 60 min; inhibition, % at 10.7 µM; 340,000 tested, 0.15% active;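 active = mean replicate inhibition of at least 30%, or all replicates individually reaching that 30% level; inactive = mean below 30% and not every replicate reaching it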;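 also: 0% = neutral control wells and 100% = L-leucinethiol positive control wells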
DENV2 CPE rescue – DENV2-induced cell death inhibition. AID 651640. DENV2-infected cells, cytopathic effect rescue, plate reader. 350,000 tested, 1.7% active. CPE inhibition, % at 9.99 µM; in the data active = CPE inhibition above about 20%, passing the limit was not always enough; tested in BHK-21 cells;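 also: 0% = median of neutral control wells and 100% = median of positive control wells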
E-selectin induc – induces E-selectin expression in human endothelial cells; 260,000 tested, 0.37% active; AID 686992; P16581; activation, % at 7.58 µM; HUVEC E-selectin immunofluorescence imaging; normalized: neutral wells 0, TNF-alpha wells 100;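 active = mean E-selectin-positive cell signal at least 10% of the positive control, reached in at least 60% of replicates, without over 20% cell loss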
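assay system = HUVEC, human umbilical vein endothelial cells | input = 3,000 HUVEC seeded per well | medium = EGM-2 growth medium on 0.1% gelatin-coated wells | dosing = one compound dose added by pin transfer | signal = immunofluorescence imaging | read-out basis = % PE-positive cells | control set = TNF-alpha, DMSO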
An asterisk follows results filed as active; ? = inconclusive; . = no result given.

SMILES	CFTR F508del cor	FGF22 binding	ERAP1 HTS inh	DENV2 CPE rescue	E-selectin induc
CO[C@H]1CN(C)C(=O)c2ccc(NC(=O)Nc3ccc(C(F)(F)F)cc3)cc2OC[C@H](C)NC[C@@H]1C	2	-1	2	68*	0
CC(C)[C@H](NC(=O)OCc1ccccc1)C(=O)OCC(=O)NCc1ccco1	0	43*	2	-12	2
C[C@@H]1CN([C@@H](C)CO)C(=O)c2cc(C#CC3(O)CCCC3)cnc2O[C@H]1CN(C)Cc1ccccc1	0	0	3	13	0
O=C(/C=C/c1ccccc1Cl)Nc1ccc(Cl)cn1	-1	43*	-1	.	.
COc1ccc2c3c(n(C)c2c1)[C@H](CO)N(CC1CC1)CC31CCN(C(=O)c2ccc(F)cc2)CC1	2	0	-3	5	0
C[C@@H]1CN([C@H](C)CO)C(=O)c2cccc(NC(=O)c3ccncc3)c2O[C@@H]1CN(C)Cc1ccc(C(=O)Nc2ccccc2N)cc1	0	0	-2	-2	58*
COc1ccc(-c2nc(CCl)cs2)cc1	0	43*	0	4	.
C[C@H](CO)N1C[C@H](C)[C@H](CN(C)C(=O)Nc2ccc(F)cc2)Oc2ccc(NC(=O)c3ccncc3)cc2CC1=O	-4	.	.	.	0
COc1ccc(N2CC(C(=O)Nc3ccc(S(=O)(=O)N4CCCC4)cc3)CC2=O)cc1 (configuration not stated)	-2	0	0	-7	0
Cn1cc(C(=O)N/N=C/c2ccc3c(c2)OCO3)c2ccccc21	9.1*	1	3	-2	6
C[C@@H]1CCCCO[C@H](CN(C)C(=O)Nc2ccc(F)cc2)[C@H](C)CN([C@@H](C)CO)C(=O)c2cc(NC(=O)Nc3ccc(F)cc3)ccc2O1	-1	0	3	10	.
CCOC(=O)Cn1c2[n+](c3ccccc31)CC(O)CS2 (configuration not stated)	3	0	78*	2	.
Cn1c(CC(=O)NCCO)c(Sc2ccccc2)c2ccccc21	.	.	.	.	2
O=C(Nc1ccc(F)cc1)N1CCN(c2ncccn2)CC1	0	43*	-2	-3	0
CCCCCCC12Cc3cc(OC)c(OC)cc3C(O1)C1=C(O2)C(C)(C)CCC1=O (configuration not stated)	0	43*	0	3	0
CC(C)(C)C(=O)/C=c1\s/c(=C\c2ccc(-c3ccc([N+](=O)[O-])cc3)o2)c(=O)n1CC(=O)NC(N)=O	-14	44*	9	8	6
CC(=O)N(C)C[C@H]1Oc2cc(C#Cc3ccncc3)ccc2S(=O)(=O)N([C@H](C)CO)C[C@H]1C	-2	0	-2	-1	0
C[C@H](CO)N1C[C@H](C)[C@H](CN(C)Cc2ccc3c(c2)OCO3)Oc2ccc(NC(=O)CCCCCC(=O)Nc3ccccc3N)cc2CC1=O	2	-1	-2	25*	1
CN(C)C(CNC(=O)c1ccc(S(=O)(=O)N(C)C)cc1)Cc1ccccc1 (configuration not stated)	-3	43*	0	-2	.
CCS(=O)(=O)N1CCC2(CC1)CN(Cc1ccc3c(c1)OCO3)[C@@H](CO)c1c2c2ccc(OC)cc2n1C	-1	0	1	4	0
CCCNC(=O)C[C@@H]1CC[C@H]2[C@H](COc3ccc(NC(=O)Nc4cccc(C)c4)cc3C(=O)N2C)O1	5	0	1	17	0
CNC(=O)C[C@@H]1CC[C@H]2[C@H](COc3ccc(NC(=O)C4CCCCC4)cc3C(=O)N2C)O1	3	0	0	10	0
COc1cc(NC(=S)N2CCN(C(=O)C3CCCO3)CC2)c(OC)cc1Cl (configuration not stated)	-1	44*	-5	1	.
CCOC(=O)c1sc2ncc([N+](=O)[O-])cc2c1N	0	0	-1	-5	.
COC(=O)c1sc(NC(=O)c2c(C)noc2C)nc1C	6	0	3	-1	0
SMILES	CFTR F508del cor	FGF22 binding	ERAP1 HTS inh	DENV2 CPE rescue	E-selectin induc
Cc1ccccc1C(=O)NCC(=O)OC(C)C(=O)Nc1ccnn1C(C)C (configuration not stated)	-2	0	-4	18	-2
O=C(O)c1ccc(CNC(=O)C2CCCN2C(=O)OCc2ccccc2)cc1 (configuration not stated)	1	0	-7	25*	0
COc1ccc2oc(C(=O)NCC3CCCO3)c(C)c2c1 (configuration not stated)	-1	0	4	6	.
COc1cc(/C=C2\C(=N)N3N=C(S(C)(=O)=O)SC3=NC2=O)cc(OC)c1OCCOc1ccc(C)cc1	-4	1.7*	9	-4	0
CC=Cc1ccc2n(c1=O)C[C@@H]1[C@@H](CO)[C@H](C(=O)N(C)C)[C@H]2N1C(=O)c1ccccc1 (mixture of isomers)	-1	0	1	3	0
Cc1ccc(SCc2nc(N)nc(Nc3ccccc3C)n2)cc1C	.	0	-1	-2	-1
N#C[C@@H]1[C@H](c2ccc(C#Cc3ccccc3F)cc2)[C@H](CO)N1C(=O)C1CCC1	-2	0	0	102*	0
CCOc1ccccc1N(CC(=O)Nc1ccc(OC)cc1)S(=O)(=O)c1ccccc1	3	0	5	28*	0
CO[C@H]1CN(C)C(=O)c2ccc(NC(=O)c3ccccc3)cc2OC[C@H](C)NC[C@H]1C	0	0	-3	-4	0
C[C@@H]1CN([C@H](C)CO)C(=O)c2cc(NS(=O)(=O)c3ccccc3)ccc2O[C@@H](C)CCCCO[C@@H]1CN(C)S(=O)(=O)c1cn(C)cn1	-2	0	2	-15	0
C[C@@H]1CN([C@H](C)CO)S(=O)(=O)c2ccc(-c3cncnc3)cc2O[C@H]1CN(C)C(=O)C1CCCCC1	-3	1	.	7	0
CCOC(=O)c1c(C)[nH]c(C)c1C(=O)COC(=O)c1ccc([N+](=O)[O-])s1	9.3*	0	0	?	-1
CC(C)NC(=O)N[C@@H]1CC[C@H](CCNC(=O)C2CC2)O[C@@H]1CO	-2	0	0	-2	0
O=C(Cn1c(-c2ccccc2)c[n+]2ccsc12)c1ccc([N+](=O)[O-])cc1	-3	43*	2	-1	.
CCC(=O)N(C)C[C@@H]1Oc2ncc(C#Cc3ccncc3)cc2C(=O)N([C@@H](C)CO)C[C@@H]1C	1	0	36*	-2	0
